E-sel inducer: E-selectin induction in HUVECs, primary screen, imaging, HUVEC, immunofluorescence imaging, single point | P16581 | AID 686992, 2013 | normalized: neutral wells 0, TNF-alpha wells 100 | 260,000 compounds, 0.37% hits | activation, % at 7.58 µM;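 active means mean E-selectin-positive cell signal at least 10% of the positive control, reached in at least 60% of replicates, without over 20% cell loss; inconclusive means no rule given, readout overlaps actives, possibly toxicity-flagged; inactive means the rest, including those meeting only one limit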
Target sequence (P16581 whole entry, looked up): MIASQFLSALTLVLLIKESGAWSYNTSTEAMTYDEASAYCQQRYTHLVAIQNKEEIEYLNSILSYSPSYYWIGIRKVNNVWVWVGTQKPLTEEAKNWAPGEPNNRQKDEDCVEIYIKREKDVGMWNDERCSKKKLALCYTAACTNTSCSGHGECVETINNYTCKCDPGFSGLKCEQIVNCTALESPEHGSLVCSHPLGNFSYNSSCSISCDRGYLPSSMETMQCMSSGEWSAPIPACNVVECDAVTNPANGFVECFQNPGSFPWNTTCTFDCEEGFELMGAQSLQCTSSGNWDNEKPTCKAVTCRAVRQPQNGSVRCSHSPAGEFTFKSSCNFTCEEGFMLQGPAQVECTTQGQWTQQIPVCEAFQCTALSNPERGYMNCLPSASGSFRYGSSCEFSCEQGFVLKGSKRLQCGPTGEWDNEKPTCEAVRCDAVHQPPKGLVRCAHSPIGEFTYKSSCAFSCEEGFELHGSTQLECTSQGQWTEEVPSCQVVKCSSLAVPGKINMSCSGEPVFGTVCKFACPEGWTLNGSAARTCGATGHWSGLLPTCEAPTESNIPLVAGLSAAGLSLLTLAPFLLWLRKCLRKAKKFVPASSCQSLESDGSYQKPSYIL
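Test system – human umbilical vein endothelial cells (HUVEC), E-selectin induction · Input – 3,000 HUVEC seeded per well · Buffer or medium – EGM-2, gelatin · Compound dosing – single-point compound dose · Detection – immunofluorescence imaging · Measure – percent E-selectin-positive cells · Controls – TNF-alpha high, DMSO low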
SIRT5 block: SIRT5 desuccinylase inhibitors, primary screen, biochemical, fluorescence imaging, single point, set 5 | NAD-dependent protein deacylase sirtuin-5, mitochondrial (Homo sapiens), Q9NXA8 | Purified SirT5, succinyl-peptide AMC, trypsin-coupled fluorescence | inhibition, % at 15 µM | 330,000 compounds, 1.1% hits | AID 652115, 2013; in the data active means inhibition above about 15%; inconclusive means no clear call, values can overlap the other calls
DENV2 CPE rescue: inhibitors of DENV2 cytopathic effect, primary screen, cell-based, plate reader, single concentration; DENV2-infected cells, cytopathic effect rescue; CPE inhibition, % at 9.99 µM; 350,000 compounds, 1.7% hits; AID 651640, 2012; in the data active means CPE inhibition above about 20%, passing the limit was not always enough; inconclusive means no clear call, values can overlap the other calls; tested in BHK-21 cells;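 further: 0% = median of neutral control wells and 100% = median of positive control wells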
* = called active by the depositor; ! = a repeat was not active. Hits are enriched below; roughly 2.9% of the tested compounds scored in any of these assays.

Screening O=C(NCc1ccccc1)c1ccc2c(=O)[nH]c3c(C(=O)NCC4CCCO4)sc(=S)n3c2c1 (stereo not drawn) returned E-sel inducer 0.7, SIRT5 block 8.4 and DENV2 CPE rescue -5.3.
COc1ccccc1CNc1nc2cc(-c3ccccc3C)sc2c(=O)n1C was read as E-sel inducer -0.3, SIRT5 block -1.3 and DENV2 CPE rescue -7.3.
Screening CCN1C[C@@H]2[C@@H]3C(=O)N(Cc4ccccc4)C(=O)[C@@H]3[C@](Cc3ccccc3)(C1=O)N2C(=O)c1ccc(Br)cc1 returned E-sel inducer 0.0, SIRT5 block -7.7 and DENV2 CPE rescue 67.6*.
O=C1C(=O)N(CCO)C(c2ccccc2)/C1=C(\O)c1ccccc1 (stereo not drawn) was read as DENV2 CPE rescue -2.2.
`CCc1ccc(OCCSc2nc3ccccc3n2CC(=O)O)cc1` gave SIRT5 block -4.0 and DENV2 CPE rescue -1.8.
Screening O=C1c2ccccc2C2(c3ccc(F)cc3)NCCN12 (stereo not drawn) returned SIRT5 block 1.1 and DENV2 CPE rescue 1.0.
CC1(C(=O)NNC(=O)c2cccc([N+](=O)[O-])c2)CC1Br (stereo not drawn) was read as E-sel inducer 0.0, SIRT5 block 4.9 and DENV2 CPE rescue 15.2.
Cc1ccccc1-n1c(SCC(=O)NC2CCS(=O)(=O)C2)nc2ccccc2c1=O (stereo not drawn) was read as E-sel inducer 0.2, SIRT5 block 6.3 and DENV2 CPE rescue 4.2.
Cc1noc(C)c1NC(=O)Nc1cccc2c1O[C@@H](CN(C)Cc1ccc(C(=O)O)cc1)[C@@H](C)CN([C@@H](C)CO)C2=O was read as SIRT5 block -0.1 and DENV2 CPE rescue 44.5*.
For O=C(N[C@@H]1C=C[C@H](CC(=O)N2CCN(c3ccccc3)CC2)O[C@@H]1CO)c1ccccc1 the results were E-sel inducer -0.1, SIRT5 block 1.2 and DENV2 CPE rescue 4.0.
`C[C@@H]1CN([C@@H](C)CO)C(=O)c2cccc(NC(=O)C3CC3)c2O[C@H]1CN(C)S(=O)(=O)c1cccs1` gave E-sel inducer 0.4, SIRT5 block 7.0 and DENV2 CPE rescue 3.7.
For CSc1nc2ccc(Br)cc2[nH]1 the results were E-sel inducer 0.2, SIRT5 block 15.1* and DENV2 CPE rescue 7.1.
`C[C@H](CO)N1C[C@H](C)[C@@H](CN(C)CC2CCCCC2)OCCCC[C@H](C)Oc2ccc(NC(=O)Cc3ccccc3)cc2C1=O` gave E-sel inducer 0.0, SIRT5 block -7.3 and DENV2 CPE rescue -3.3.
For Cc1noc(C)c1S(=O)(=O)N(C)C[C@H]1OCCCC[C@@H](C)Oc2ccc(NS(=O)(=O)c3ccc(Cl)cc3)cc2C(=O)N([C@@H](C)CO)C[C@H]1C the results were E-sel inducer -0.7, SIRT5 block 10.9 and DENV2 CPE rescue -14.0.
Screening C[C@H](CO)N1C[C@H](C)[C@@H](CN(C)Cc2ccc(-c3ccccc3)cc2)Oc2c(NS(=O)(=O)c3ccccc3)cccc2C1=O returned E-sel inducer -0.4, SIRT5 block 15.6*! and DENV2 CPE rescue 4.4.
Screening CCCNC(=O)C[C@@H]1CC[C@H]2[C@@H](COc3ccc(NC(=O)c4cccc(C(F)(F)F)c4)cc3C(=O)N2C)O1 returned E-sel inducer 0.1, SIRT5 block -4.8 and DENV2 CPE rescue 24.1*.
For C/C=C/C(=O)OCC(=O)Nc1ccccc1Br the results were E-sel inducer -1.7, SIRT5 block -5.5 and DENV2 CPE rescue -8.2.
Screening COc1ccc2c3c([nH]c2c1)[C@H](CO)N(S(C)(=O)=O)CC31CCN(Cc2nccs2)CC1 returned E-sel inducer -0.1 and DENV2 CPE rescue -11.9.
`COc1ccc(/C=C/c2cc(C(F)(F)F)[nH]c(=O)n2)cc1OC` gave SIRT5 block 3.6 and DENV2 CPE rescue 0.3.
For COc1ccc2c3c(n(C)c2c1)[C@H](CO)N(C(=O)Nc1ccccc1F)CC31CN(C)C1 the results were E-sel inducer 0.0 and DENV2 CPE rescue 86.0*.
C[C@H](CO)N1C[C@H](C)[C@@H](CN(C)S(=O)(=O)c2ccc(Cl)cc2)OCCCC[C@H](C)Oc2ccc(NC(=O)Nc3ccc4c(c3)OCO4)cc2C1=O was read as E-sel inducer 0.0, SIRT5 block 1.1 and DENV2 CPE rescue -17.8.
COCC1COS(=O)(=O)NC1(C)C (stereo not drawn) was read as E-sel inducer 0.0, SIRT5 block 14.7 and DENV2 CPE rescue 20.3*.
Screening COc1ccccc1OCCSc1nc2ccccc2n1CC(=O)O returned E-sel inducer -0.3, SIRT5 block -1.3 and DENV2 CPE rescue 7.6.
For COc1ccc(-c2cc(C(=O)NCCN3CCOCC3)c3ccccc3n2)cc1OC the results were E-sel inducer 0.1, SIRT5 block -1.8 and DENV2 CPE rescue -5.7.
`CCC(=O)Nc1ccc2c(c1)C(=O)N(C)[C@@H]1CC[C@H](CC(=O)NC3Cc4ccccc4C3)O[C@H]1CO2` gave E-sel inducer 0.0, SIRT5 block 0.1 and DENV2 CPE rescue inconclusive.
For COc1ccc(S(=O)(=O)N(C)C[C@H]2Oc3ccc(NC(=O)Nc4ccc5c(c4)OCO5)cc3CC(=O)N([C@@H](C)CO)C[C@@H]2C)cc1 the results were E-sel inducer -17.3 and DENV2 CPE rescue 96.8*.
CCCCOc1ccc(C(O)C(CN2CCOCC2)c2ccccc2)cc1 (stereo not drawn) was read as SIRT5 block 15.5* and DENV2 CPE rescue -2.8.
Screening COc1ccc2oc(C(=O)NCC3CCCO3)c(C)c2c1 (stereo not drawn) returned SIRT5 block -3.5 and DENV2 CPE rescue 6.3.
`O=C1CN(C(=O)COC(=O)c2c(F)cccc2Cl)c2ccccc2N1` gave E-sel inducer 1.1, SIRT5 block -1.2 and DENV2 CPE rescue 25.7*.
Screening CCOC(CNC(=O)c1cccn2c(=O)c3c(C)c(C)sc3nc12)OCC returned SIRT5 block -4.5 and DENV2 CPE rescue -5.4.
`Cn1c(=O)cc(SCC(=O)N2CCN(C3CCCCC3)CC2)c2ccccc21` gave SIRT5 block 16.8* and DENV2 CPE rescue -2.2.
For C[C@@H]1CN([C@@H](C)CO)C(=O)c2cccc(NC(=O)Nc3ccccc3)c2O[C@H]1CN(C)S(=O)(=O)c1ccccc1 the results were E-sel inducer inconclusive, SIRT5 block -2.4 and DENV2 CPE rescue 39.5*.
COc1ccc(S(=O)(=O)Nc2ccc3c(c2)C(=O)N([C@@H](C)CO)C[C@@H](C)[C@H](CN(C)C(=O)Nc2cccc4ccccc24)O3)cc1 was read as E-sel inducer 0.9, SIRT5 block 2.7 and DENV2 CPE rescue -9.8.
`Cc1noc(C)c1NC(=O)Nc1cccc2c1O[C@H](CN(C)S(=O)(=O)c1ccc(F)cc1)[C@@H](C)CN([C@H](C)CO)C2=O` gave E-sel inducer -1.8, SIRT5 block 2.6 and DENV2 CPE rescue -1.3.
Screening Cn1ncc(Cl)c1C(=O)N1CCN(c2ccc(F)cc2)CC1 returned E-sel inducer 0.0, SIRT5 block 0.7 and DENV2 CPE rescue 50.1*.
`C[C@@H]1CN([C@@H](C)CO)C(=O)Cc2cc(NS(=O)(=O)c3cccs3)ccc2O[C@@H]1CN(C)CC1CCCCC1` gave E-sel inducer 0.0, SIRT5 block 0.0 and DENV2 CPE rescue -9.1.
Cc1cccc(NC(=O)CCc2nc3sc4c(c3c(=O)[nH]2)CCCC4)c1 was read as SIRT5 block -2.1 and DENV2 CPE rescue 3.1.
Screening CC(C)(C)NC(=S)NNC(=O)c1ccncc1 returned SIRT5 block 2.4 and DENV2 CPE rescue inconclusive.

Bioassay records from PubChem BioAssay.
